Results reported in ChEMBL document CHEMBL4145554, “Structure-activity relationships of talaumidin derivatives: Their neurite-outgrowth promotion in vitro and optic nerve regeneration in vivo” (Eur J Med Chem, 2018).
Active and inactive are the calls of the source. The calls are words filed in the database; no cut-off is given here.

Each compound was assayed on PC-12 (assay: Neurite-outgrowth promoting activity in NGF-differentiated rat PC12 cells assessed as increase in neurite length at 30 uM after 4 days by methylene blue staining based phase contrast microscopic method).
Type: functional, cell-based
Summary of the method: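 Cells seeded at 8 × 10^3 cells/cm2 in DMEM/10% HS/5% FBS/antibiotics, 24 h, 37 °C, 5% CO2; medium then switched to DMEM/2% HS/1% FBS with test sample plus 2 ng/mL NGF for 4 days, triplicate wells. Fixed in 4% paraformaldehyde, methylene blue stained; longest neurite of 5 differentiated cells in 5 random images per well measured, ≥100 cells per sample; Dunnett's t-test.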
For `C[C@@H]1[C@H](C)CO[C@@H]1c1ccc2c(c1)OCO2`, the Activity was “inactive”.
In the case of `Cc1c(-c2ccc(O)cc2)oc(-c2ccc(O)cc2)c1C`, the Activity is reported as “Active”.
With `C[C@@H]1[C@H](C)[C@H](c2ccc(O)cc2)O[C@@H]1c1ccc(O)cc1` the Activity was “Active”.
`c1cc2c(cc1[C@@H]1CC[C@H](c3ccc4c(c3)OCO4)O1)OCO2` was tested, and the Activity was “Active”.
In the case of `COc1cc(C2OC(c3ccc4c(c3)OCO4)C(C)C2C)ccc1O` (racemic), the Activity is reported as “Active”.
`Cc1c(-c2ccc3c(c2)OCO3)oc(-c2ccc3c(c2)OCO3)c1C` was tested, and the Activity was “Active”.
`Cc1ccc([C@H]2O[C@@H](c3ccc(C)cc3)[C@@H](C)[C@H]2C)cc1` was tested, and the Activity was “Active”.
For `Cc1ccc(-c2oc(-c3ccc(C)cc3)c(C)c2C)cc1`, the Activity was “Active”.
With `COc1ccc(-c2oc(-c3ccc(OC)cc3)c(C)c2C)cc1` the Activity was “Active”.
With `COc1cc(-c2oc(-c3ccc(O)c(OC)c3)c(C)c2C)ccc1O` the Activity was “Active”.
With `COc1cc([C@H]2O[C@H](c3ccc4c(c3)OCO4)[C@@H](C)[C@@H]2C)ccc1O` the Activity was “Active”.
`COc1ccc([C@H]2O[C@@H](c3ccc(OC)cc3)[C@@H](C)[C@H]2C)cc1` was tested, and the Activity was “Active”.
In the case of `COc1cc([C@H]2O[C@@H](c3ccc(O)c(OC)c3)[C@@H](C)[C@H]2C)ccc1O`, the Activity is reported as “Active”.
In the case of `COc1cc([C@H]2O[C@@H](c3ccc4c(c3)OCO4)[C@@H](C)[C@H]2C)ccc1O`, the Activity is reported as “Active”.
In the case of `COc1cc(-c2oc(-c3ccc4c(c3)OCO4)c(C)c2C)ccc1O`, the Activity is reported as “Active”.

The compounds below were run on Mus musculus (assay: In vivo neurite-outgrowth promoting activity in C57BL/6 mouse assessed as regeneration of injured optic nerve by measuring GAP-43 positive axons extending over injury site at 30 uM measured 2 weeks post optic nerve injury by fluorescence microscopic method).
Type: functional, organism-based
Summary of the method: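 Male mice, 9 weeks old, anesthetized with intraperitoneal sodium pentobarbital (30e40 mg/kg); optic nerve crushed with forceps 1 mm behind the eyeball. Longitudinal […] cryosections (OCT) stained with anti-GAP43 (1:250) plus fluorescent secondary; regenerating axons counted manually at […] from injury site, ≥8 sections per condition, 6 mice/group; Dunnett's t-test versus injury.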
For `COc1cc(C2OC(c3ccc4c(c3)OCO4)C(C)C2C)ccc1O` (racemic), the Activity was “Active”.
With `COc1cc([C@H]2O[C@H](c3ccc4c(c3)OCO4)[C@@H](C)[C@@H]2C)ccc1O` the Activity was “Active”.
